CHO parental Ca = counter-screen for OX1R antagonists: effect in parental CHO cells | 330,000 compounds, 0.63% hits | parental CHO-K1, ATP-induced calcium, Fluo-8 fluorescence | inhibition, % at 5.6 µM | AID 463079;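 active = inhibition above that plate's mean sample inhibition plus 3 SD, cut at about 26% in these data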;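 also: 0% = ATP-challenged DMSO wells and 100% = DMSO wells without ATP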
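Assay system: parental CHO cells; Read-out basis: percent inhibition of ATP-evoked calcium rise, normalized to controls; Benchmarks: ATP and no-ATP DMSO wells; Compound dosing: single nominal dose of 5.6 µM per compound; Signal: Fluo-8 calcium dye fluorescence; Also added: ATP as calcium-mobilizing challenge; Repeats: singlicate.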
OX1R antag-1 = antagonists of human orexin 1 receptor (OX1R). 330,000 compounds, 1.8% hits. O43613. inhibition, % at 6.6 µM. OX1R-expressing cells, FRET antagonist read-out; in the data active = inhibition mostly above about 38%, no sharp cut-off; inactive = mostly below about 40%;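 also: 0% = agonist challenge alone and 100% = reference antagonist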
TAAR1 antagonist = antagonists of human TAAR1 | CHO RD-HGA16 TAAR1, Fluo-8 calcium fluorescence, antagonist | inhibition, % at 3 µM | 360,000 compounds, 1.5% hits;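 active = inhibition above a per-plate cutoff, the mean inhibition of test compounds on that plate plus 3 SD, cut at about 49% in these data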;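 also: 0% = DMSO plus EC80 beta-PEA response and 100% = DMSO alone without agonist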
Target sequence (Q96RJ0 whole entry, looked up): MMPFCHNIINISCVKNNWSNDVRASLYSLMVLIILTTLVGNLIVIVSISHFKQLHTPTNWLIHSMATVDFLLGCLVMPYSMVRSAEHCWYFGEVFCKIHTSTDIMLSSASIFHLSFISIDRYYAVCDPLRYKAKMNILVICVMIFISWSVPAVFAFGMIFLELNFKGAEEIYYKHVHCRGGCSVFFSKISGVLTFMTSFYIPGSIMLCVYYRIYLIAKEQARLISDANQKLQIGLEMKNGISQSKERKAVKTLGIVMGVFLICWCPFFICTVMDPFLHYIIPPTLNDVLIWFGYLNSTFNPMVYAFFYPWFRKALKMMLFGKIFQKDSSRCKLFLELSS
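test system = CHO RD-HGA16 cells bearing hTAAR1 | replication = singlicate | controls = DMSO-only wells and EC80 β-PEA-stimulated wells | reagent = EC80 β-phenethylamine stimulus | read-out basis = percent inhibition of PEA-evoked calcium signal, max/basal emission ratio | schedule = seeding 17-24 h prior, 75-min 37 °C, 30-min RT dye loading | signal = kinetic Fluo-8 calcium fluorescence measurement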
TAAR1 agonist = agonists of human TAAR1 | Q96RJ0 | CHO RD-HGA16 TAAR1, Fluo-8 calcium fluorescence; vehicle wells 0%, saturating PEA agonist 100% | activation, % at 3 µM | 360,000 compounds, 0.99% hits;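 active = activation above the mean activation of all test compounds in the run plus 3 SD, cut at about 38% in these data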
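Test system: RD-HGA16 (CHO) cells co-expressing Gα16 and hTAAR1 / Benchmarks: DMSO vehicle as 0%, PEA at EC100 as 100% / Repeats: no replicates (n 1) / Measure: % activation from peak over basal fluorescence ratio, DMSO-to-PEA scaled / Timing: 17-24 h plating, Fluo-8 75 min 37 °C, 30 min RT / Technique: kinetic Fluo-8 calcium fluorescence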
OX1R antag-2 = antagonists of human orexin 1 receptor. O43613. CHO/OX1R cells, Fluo-8 calcium fluorescence, orexin A. inhibition, % at 5 µM. 330,000 compounds, 0.43% hits;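 active = inhibition above its plate's threshold, mean inhibition of all tested compounds on the plate plus 3 SD, cut at about 37% in these data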;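 also: 0% = orexin A challenge wells and 100% = SB-334867-A antagonist wells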
GPR7 antag = antagonists of human GPR7 (neuropeptides B/W receptor 1) | AID 1861 | inhibition, % at 4.4 µM | GPR7-expressing cells, fluorescence antagonist assay | 290,000 compounds, 1.1% hits | P48145; in the data active = inhibition above about 16%, passing the limit was not always enough;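 also: cells stimulated with the agonist NPW; 0% = agonist with vehicle and 100% = vehicle without agonist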
Target sequence (P48145 whole entry, looked up): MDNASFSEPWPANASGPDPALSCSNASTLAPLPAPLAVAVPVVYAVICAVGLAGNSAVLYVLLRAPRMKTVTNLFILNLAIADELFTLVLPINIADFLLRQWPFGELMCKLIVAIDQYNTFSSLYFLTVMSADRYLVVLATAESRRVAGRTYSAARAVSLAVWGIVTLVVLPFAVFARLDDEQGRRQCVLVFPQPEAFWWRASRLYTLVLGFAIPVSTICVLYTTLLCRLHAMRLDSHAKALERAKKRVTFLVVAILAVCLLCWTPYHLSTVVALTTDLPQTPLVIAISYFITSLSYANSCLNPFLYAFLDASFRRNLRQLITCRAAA
nonsel antag count = nonselective antagonist in TAAR1 antagonist counter-screen; counterscreen cell line, calcium fluorescence, antagonist mode; 2,400 compounds, 77% hits; AID 651780; inhibition, % at 3 µM; shares compounds with TAAR1 antagonist; in the data active = inhibition above about 22%;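 also: CHO-Ga16 host cells stimulated with ATP at an EC80 level; 0% = agonist EC80 plus vehicle and 100% = vehicle without agonist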
TAAR1 antag conf = human TAAR1 antagonism, confirmed; shares compounds with TAAR1 antagonist; TAAR1-expressing cells, fluorescence antagonist read-out; inhibition, % at 3 µM; 2,400 compounds, 40% hits; in the data active = inhibition above about 49%;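 also: CHO-Ga16 host cells challenged with agonist PEA near its EC80; 0% = agonist at EC80 plus vehicle and 100% = vehicle with no agonist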
Ga16 ag counter = nonselective Ga16 agonist in TAAR1 antagonist counter-screen | AID 651953 | 2,400 compounds, 18% hits | Ga16-expressing cells, calcium fluorescence, agonist counterscreen | activation, % at 3 µM | shares compounds with TAAR1 antagonist; in the data active = activation above about 12%;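 also: 0% = vehicle wells and 100% = saturating stimulus response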
TAAR1 ag counter = counter-screen for human TAAR1 antagonists: TAAR1 agonists. 2,400 compounds, 2% hits. shares compounds with TAAR1 antagonist. hTAAR1 cell line, fluorescence activation, agonist mode. AID 651955. activation, % at 3 µM; in the data active = activation above about 37%;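 also: CHO cells stably expressing TAAR1 with calcium dye readout; 0% = DMSO vehicle and 100% = full agonist response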
Active calls of the source: *; / = not tested or not shown. Rows were chosen to be rich in hits. Some 4.5% of all compounds tested hit in one or more screens of this group.

SMILES	CHO parental Ca	OX1R antag-1	TAAR1 antagonist	TAAR1 agonist	OX1R antag-2	GPR7 antag	nonsel antag count	TAAR1 antag conf	Ga16 ag counter	TAAR1 ag counter
O=C(COc1ccccc1Cl)Nc1nc(-c2ccncc2)cs1	-13	4	64*	17	12	/	43*	58*	13*	12
COc1cc(-c2cc(C(=O)Nc3cccc(S(=O)(=O)N(C)C)c3)c3ccccc3n2)cc(OC)c1OC	1	14	54*	16	-11	1	34*	49*	9	10
Cc1ccc(NC(=O)CN2CCN(Cc3ccccc3)CC2)cc1F	-7	5	-25	9	-7	-12	/	/	/	/
O=C(NCCc1ccc(Cl)cc1)c1ccc(CS(=O)Cc2ccccc2Cl)o1 (stereo not drawn)	-24	8	60*	9	-30	-6	29*	40	9	8
CC(C)(C)[C@@H]1CCC(=O)N(CC[C@H](Sc2ccccc2)c2ccccc2)CC1	-4	0	42	13	-33	-4	/	/	/	/
COc1ccc(CNC(=O)c2cccc(S(=O)(=O)N3CCN(c4ccc(F)cc4)CC3)c2)cc1	/	/	5	8	/	/	/	/	/	/
COC(=O)/C=C1\OC(C)c2ccccc21 (stereo not drawn)	/	/	-24	-1	/	/	/	/	/	/
CCOc1cc(C(c2c(C)[nH][nH]c2=O)c2c(C)[nH][nH]c2=O)cc([N+](=O)[O-])c1O	-1	25	-18	0	-10	-9	/	/	/	/
COc1cccc(-c2nc(C(=O)NCC3CCCO3)cc3c2[nH]c2ccccc23)c1 (stereo not drawn)	-6	18	77*	1	-27	1	26*	41	5	2
CC(C)Cn1c(N)c(C(=O)CSc2ccccc2)c(=O)n(C)c1=O	15	15	66*	21	13	-6	49*	65*	16*	14
Cc1ccc(C)c(N2CCN(C(=O)c3ccc(CSc4nc5ccncc5[nH]4)cc3)CC2)c1	44*	16	50*	7	53*	6	36*	36	12*	22
COc1ccc(CN(C)C[C@H]2Oc3c(NC(=O)Nc4ccccc4)cccc3C(=O)N([C@H](C)CO)C[C@@H]2C)cc1	-28	8	61*	19	-10	/	25*	41	11	10
FC(F)(F)c1ccccc1Cc1c(-c2ccco2)nc2c3ccccc3ccn12	/	/	-23	5	/	/	/	/	/	/
NC(=O)c1ncn([C@@H]2O[C@H](CNCc3ccc(-c4cc(C(F)(F)F)ccc4Cl)o3)[C@@H](O)[C@H]2O)n1	/	/	-28	2	/	/	/	/	/	/
COc1ccc(C=C2SC(=O)NC2=O)cc1OC	/	/	8	1	/	/	/	/	/	/
COc1cc(NC(=O)COc2ccccc2Cl)ccc1NC(=O)c1cccs1	-6	28	57*	8	-13	-16	24*	43	5	6
CCN(CC(O)Cn1c2ccccc2c2ccccc21)S(=O)(=O)c1ccc(C)cc1 (stereo not drawn)	-20	11	23	9	1	-9	/	/	/	/
COc1ccc(NC(=O)C2CCCN(S(=O)(=O)c3cccc4cccnc34)C2)c(OC)c1 (stereo not drawn)	-22	14	65*	7	-32	-12	23*	29	7	7
O=C(c1cccs1)c1coc2ccc(O)c(CN3CCOCC3)c12	-11	15	106*	-4	-24	-4	2	5	2	3
O=C(Nc1ccc(N2CCOCC2)c(Cl)c1)c1ccc(F)cc1	-11	11	63*	14	-12	0	18	29	10	8
CN(CCOc1ccccc1)C(=O)c1cc([N+](=O)[O-])ccc1N1CCOCC1	-10	41	1	3	-19	/	/	/	/	/
O=C(Nc1cccc(S(=O)(=O)NC2=NCCCCC2)c1)c1cc(-c2ccccc2)nc2ccccc12	-22	0	63*	19	-25	-3	28*	50*	10	6
CN(C(=O)c1ccc2c(c1)SC1=NS(=O)(=O)CCN12)C(c1ccccc1)c1ccccc1	-13	12	69*	21	-18	-8	31*	53*	8	9
C[C@H](CO)N1C[C@H](C)[C@@H](CN(C)C(=O)Nc2ccc(C(F)(F)F)cc2)Oc2c(NS(=O)(=O)c3ccc(F)cc3)cccc2C1=O	-19	2	-5	1	-4	/	/	/	/	/
COC(=O)C1=C(C)N(Cc2cccc(C(F)(F)F)c2)C(=NCc2ccc3c(c2)OCO3)NC1c1ccc(Cl)cc1 (stereo not drawn)	/	/	56*	29	/	/	37*	41	19*	52*
SMILES	CHO parental Ca	OX1R antag-1	TAAR1 antagonist	TAAR1 agonist	OX1R antag-2	GPR7 antag	nonsel antag count	TAAR1 antag conf	Ga16 ag counter	TAAR1 ag counter
CCN(CC)C(=O)C1CCCN(Cc2ccc3ccccc3c2)C1 (stereo not drawn)	-12	13	-30	1	-17	-7	/	/	/	/
CN(c1ccccc1)S(=O)(=O)c1cc(C(=O)N2CCN(c3ccccn3)CC2)ccc1Cl	-11	15	60*	7	-26	-14	19	34	6	5
CCN(CC(=O)NCc1cccs1)CC(=O)Nc1cccc(S(N)(=O)=O)c1	-11	-6	2	1	-5	/	/	/	/	/
CCc1ccc(C(C(=O)NCc2ccc(OC)cc2)N(CCOC)C(=O)Cc2cccs2)cc1 (stereo not drawn)	-14	8	73*	19	-17	-6	29*	53*	9	8
O=C(NC1CCCC1)C(c1ccncc1)N(Cc1ccccc1)C(=O)Cc1cccs1 (stereo not drawn)	-28	9	-11	10	-33	-4	/	/	/	/
O=C(Nc1cccnc1)OCc1ccccc1	6	-2	-11	7	-5	-10	/	/	/	/
CC(OC(=O)COc1ccc(Nc2ccccc2)cc1)C(=O)N(C)c1ccccc1 (stereo not drawn)	-4	38	73*	5	-13	/	30*	43	8	2
OC(c1ccc(F)c(F)c1)c1nc(-c2ccc3ccccc3c2)cs1 (stereo not drawn)	/	/	55*	23	/	/	32*	37	13*	14
Cc1ccccc1OCCC(=O)NNC(=O)COc1cccc(F)c1	-9	3	-15	1	-9	/	/	/	/	/
COc1ccc(N(C)S(=O)(=O)c2cccc(C(=O)OCC(=O)Nc3cc(C)ccc3OC)c2)cc1	/	/	84*	9	/	/	34*	51*	12*	8
Cc1sc(N2CCN(S(=O)(=O)c3ccc4c(c3)NC(=O)CO4)CC2)nc1-c1ccccc1	-9	7	-4	2	-25	16	/	/	/	/

From PubChem
